What is called IC50 is the concentration needed to halve the response being measured. The low end stands for higher potency, the high end for lower potency. A word on the EC50: it is the midpoint of the concentration-response curve. A higher EC50 goes with a need for much substance.

These results are taken from ChEMBL document CHEMBL1149859, “Proteasome inhibition by peptide-semicarbazones” (Bioorg Med Chem, 2008).

Assay [1] can be described thus: Inhibition of human 20S proteasome by fluorescence spectroscopy. The gist of the method:
(§1)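 20S proteasome (1.3 µg) activated in 25 mM Hepes pH 7.5, 0.5 mM EDTA, 0.033% SDS for 10 min at room temperature. Added to compound in DMSO with 75 µM Suc-LLVY-AMC. AMC release followed 20 min at 30 °C (ex 360, em 465 nm) as RFU/min. IC50 from eight concentrations, triplicates on one day.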

A further assay concerns A549. The experiment in a line: Inhibition of TNF-alpha-induced NF-kappaB transcriptional activation in human A549 cells by SEAP reporter gene assay. In kind it is functional, cell-based. Put shortly:
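A549 cells stably transfected with a pNF-κB-SEAP reporter, seeded at 2 × 10^4/well and attached overnight. Preincubated 5 h with compound at 100, 30, 10, 3, 1, 0.3, 0.1 and 0 µM, then stimulated with 10 ng/ml TNF-α for 22 h. Supernatant SEAP read by chemiluminescence; viability checked in parallel with CellTiter-Blue.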
A general note: In a reporter assay the amount or activity of a reporter protein is the signal.

The test system of another assay is PBMC. The experiment in a line: Antiproliferative activity against human peripheral blood mononuclear cells after 48 hrs by ELISA. The format is cell-based. Put shortly:
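Human PBMC isolated by density gradient, 100,000–200,000 cells/well in RPMI 1640 with 10% heat-inactivated FBS. Stimulated with 20 µg/ml PHA-L and exposed to compound at 0.4–50 µM for 48 h at 37 °C, 5% CO2. BrdU (10 µM) added for a further 4 h. Cells fixed and DNA denatured; incorporated BrdU detected with anti-BrdU-POD.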
For orientation: In an ELISA, binding on a coated surface is turned into a signal by an enzyme label.

Assay [2] is described as follows: Inhibition of peptidylglutamyl peptide hydrolyzing site of human 20S proteasome. The gist of the method: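 Peptidylglutamyl-peptide hydrolysing activity of SDS-activated 20S proteasome (1.3 µg; 25 mM Hepes pH 7.5, 0.5 mM EDTA, 0.033% SDS, 10 min preincubation at room temperature). Substrate was 75 µM Z-LLE-βNA with compound in DMSO. Fluorescence followed 20 min at 30 °C as RFU/min. IC50 from eight concentrations, triplicates on one day.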

A short description of assay [3]: Inhibition of chymotrypsin-like site of human 20S proteasome. Put shortly:
as §1

Calls of active or inactive are those of the source. No cut-off for these calls is given here.

In assay [1], `O=C1CN(/N=C/[C@H](Cc2ccccc2)NC(=O)[C@H](Cc2c[nH]c3ccccc23)NC(=O)[C@H](Cc2c[nH]c3ccccc23)NC(=O)CCc2ccc(O)cc2)C(=O)N1` displayed an IC50 of 100 nM. This compound yielded an EC50 in the assay on A549 of 8700 nM.
As to `O=C1CN(/N=C/[C@H](Cc2ccccc2)NC(=O)[C@H](Cc2c[nH]c3ccccc23)NC(=O)[C@H](Cc2c[nH]c3ccccc23)NC(=O)OCc2ccncc2)C(=O)N1`, in assay [1], inhibition was half-maximal at 1600 nM (IC50). This compound also came in with an EC50 in the assay with A549 of 4900 nM.
For `O=C1CN(/N=C/[C@H](Cc2c[nH]c3ccccc23)NC(=O)[C@H](Cc2c[nH]c3ccccc23)NC(=O)[C@H](Cc2c[nH]c3ccccc23)NC(=O)OCc2ccccc2)C(=O)N1` the same measures were 1100 nM and 3000 nM.
In assay [1], `NC(=O)N/N=C/[C@H](Cc1ccccc1)NC(=O)[C@H](Cc1c[nH]c2ccccc12)NC(=O)[C@H](Cc1c[nH]c2ccccc12)NC(=O)OCc1ccccc1` yielded a concentration for half-maximal inhibition (IC50) of 200 nM. The EC50 in the assay on A549 came out at 5800 nM.
For the compound `O=C1CN(/N=C/[C@H](Cc2ccccc2)NC(=O)[C@H](Cc2c[nH]c3ccccc23)NC(=O)[C@H](Cc2c[nH]c3ccccc23)NC(=O)OCc2ccccc2)C(=O)N1`, the IC50 in assay [1] was found to be 200 nM; in the assay with PBMC it was 700 nM; in assay [2], 1200 nM; in assay [3] it was 200 nM. This compound also had an EC50 with A549 of 400 nM.
With `NC(=O)N/N=C/[C@H](Cc1c[nH]c2ccccc12)NC(=O)[C@H](Cc1c[nH]c2ccccc12)NC(=O)[C@H](Cc1c[nH]c2ccccc12)NC(=O)OCc1ccccc1`, the IC50 in assay [1] stood at 100 nM; in the assay with PBMC it was 1400 nM; in assay [2] it was 3700 nM; in assay [3], 100 nM. Further, the midpoint of the response in the assay on A549, the EC50, lay at 1800 nM.
In turn, `O=C1CN(/N=C/[C@@H](Cc2ccccc2)NC(=O)[C@H](Cc2c[nH]c3ccccc23)NC(=O)[C@H](Cc2c[nH]c3ccccc23)NC(=O)OCc2ccccc2)C(=O)N1` displayed an IC50 in assay [1] of 400 nM. Moreover, in the assay with A549, a half-maximal response (EC50) required 800 nM.
Consider `O=C1CN(/N=C/[C@H](Cc2ccccc2)NC(=O)[C@H](Cc2c[nH]c3ccccc23)NC(=O)[C@H](Cc2c[nH]c3ccccc23)NC(=O)CCCCC2SCC3NC(=O)NC32)C(=O)N1` (stereo partly drawn), for which the IC50 in assay [1] turned out to be 100 nM; in the assay with PBMC, 29000 nM. Further, the result in the assay on A549 was inactive.
